Test results: ChEMBL document CHEMBL1811814, “Synthesis and evaluation of indole, pyrazole, chromone and pyrimidine based conjugates for tumor growth inhibitory activities--development of highly efficacious cytotoxic agents” (Eur J Med Chem, 2010)

Tests used:
Assay type in all cases: functional
Parameters in all cases: scale not given: the % may be the effect or the level left
[1] = system: CCRF-CEM; experiment: Growth inhibition of human CCRF-CEM cells assessed tumor cell growth at 10^-5 M
In short: (§1)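 NCI 60-human-tumor-cell-line panel screen. Each compound was tested at a single concentration of 10^-5 M, and percent growth of tumor cells was recorded for each cell line. Growth inhibition was expressed from these percent-growth values.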

[2] = system: HL-60(TB); experiment: Growth inhibition of human HL-60(TB) cells assessed tumor cell growth at 10^-5 M
In short: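 HL-60(TB), part of the 60-line panel, tested at a single concentration of 10^-5 M. The read-out is percent tumor cell growth relative to untreated growth.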

[3] = system: K562; experiment: Growth inhibition of human K562 cells assessed tumor cell growth at 10^-5 M; in short: as §1
[4] = system: MOLT-4; experiment: Growth inhibition of human MOLT4 cells assessed tumor cell growth at 10^-5 M; in short: as §1
[5] = Growth inhibition of human […] cells assessed tumor cell growth at 10^-5 M; in short: as §1
[6] = system: SR; experiment: Growth inhibition of human SR cells assessed tumor cell growth at 10^-5 M
In short: (§2)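 Single-dose screen at 10^-5 M across the 60 human tumor cell line panel, run to NCI standards. The value is the percent growth of each cell line in the presence of compound. Compounds active at this dose moved on to five-concentration testing (10^-4 to 10^-8 M).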

[7] = system: A549; experiment: Growth inhibition of human A549 cells assessed tumor cell growth at 10^-5 M; in short: as §1
[8] = system: EKVX; experiment: Growth inhibition of human EKVX cells assessed tumor cell growth at 10^-5 M; in short: as §1
[9] = system: HOP-62; experiment: Growth inhibition of human HOP62 cells assessed tumor cell growth at 10^-5 M; in short: as §1
[10] = system: HOP-92; experiment: Growth inhibition of human HOP92 cells assessed tumor cell growth at 10^-5 M; in short: as §1
[11] = system: NCI-H226; experiment: Growth inhibition of human NCI-H226 cells assessed tumor cell growth at 10^-5 M; in short: as §1
[12] = system: NCI-H23; experiment: Growth inhibition of human NCI-H23 cells assessed tumor cell growth at 10^-5 M; in short: as §1
[13] = system: NCI-H322M; experiment: Growth inhibition of human NCI-H322M cells assessed tumor cell growth at 10^-5 M; in short: as §1
[14] = system: NCI-H460; experiment: Growth inhibition of human NCI-H460 cells assessed tumor cell growth at 10^-5 M; in short: as §1
[15] = system: COLO 205; experiment: Growth inhibition of human COLO205 cells assessed tumor cell growth at 10^-5 M; in short: as §1
[16] = system: HCC 2998; experiment: Growth inhibition of human HCC2998 cells assessed tumor cell growth at 10^-5 M; in short: as §1
[17] = system: HCT-116; experiment: Growth inhibition of human HCT116 cells assessed tumor cell growth at 10^-5 M; in short: as §1
[18] = system: HCT-15; experiment: Growth inhibition of human HCT15 cells assessed tumor cell growth at 10^-5 M; in short: as §1
[19] = system: HT-29; experiment: Growth inhibition of human HT-29 cells assessed tumor cell growth at 10^-5 M; in short: as §1
[20] = system: KM12; experiment: Growth inhibition of human KM12 cells assessed tumor cell growth at 10^-5 M; in short: as §1
[21] = system: SW-620; experiment: Growth inhibition of human SW620 cells assessed tumor cell growth at 10^-5 M; in short: as §2
[22] = system: SF-268; experiment: Growth inhibition of human SF268 cells assessed tumor cell growth at 10^-5 M; in short: as §1
[23] = system: SF-295; experiment: Growth inhibition of human SF295 cells assessed tumor cell growth at 10^-5 M; in short: as §1
[24] = system: SF-539; experiment: Growth inhibition of human SF539 cells assessed tumor cell growth at 10^-5 M; in short: as §1
[25] = system: SNB-19; experiment: Growth inhibition of human SNB19 cells assessed tumor cell growth at 10^-5 M; in short: as §2
[26] = system: SNB-75; experiment: Growth inhibition of human SNB75 cells assessed tumor cell growth at 10^-5 M; in short: as §2
[27] = system: U-251; experiment: Growth inhibition of human U251 cells assessed tumor cell growth at 10^-5 M; in short: as §2
[28] = system: LOX IMVI; experiment: Growth inhibition of human LOXIMVI cells assessed tumor cell growth at 10^-5 M; in short: as §1
[29] = system: Malme-3M; experiment: Growth inhibition of human MALME-3M cells assessed tumor cell growth at 10^-5 M; in short: as §1
[30] = system: M14; experiment: Growth inhibition of human M14 cells assessed tumor cell growth at 10^-5 M; in short: as §1
[31] = system: MDA-MB-435; experiment: Growth inhibition of human MDA-MB-435 cells assessed tumor cell growth at 10^-5 M; in short: as §1
[32] = system: SK-MEL-2; experiment: Growth inhibition of human SK-MEL-2 cells assessed tumor cell growth at 10^-5 M; in short: as §1
[33] = system: SK-MEL-28; experiment: Growth inhibition of human SK-MEL-28 cells assessed tumor cell growth at 10^-5 M; in short: as §1
[34] = system: SK-MEL-5; experiment: Growth inhibition of human SK-MEL-5 cells assessed tumor cell growth at 10^-5 M; in short: as §1
[35] = system: UACC-257; experiment: Growth inhibition of human UACC257 cells assessed tumor cell growth at 10^-5 M; in short: as §2
[36] = system: UACC-62; experiment: Growth inhibition of human UACC62 cells assessed tumor cell growth at 10^-5 M; in short: as §2
[37] = system: IGROV-1; experiment: Growth inhibition of human IGROV1 cells assessed tumor cell growth at 10^-5 M; in short: as §1
[38] = system: OVCAR-3; experiment: Growth inhibition of human OVCAR3 cells assessed tumor cell growth at 10^-5 M; in short: as §1
[39] = system: OVCAR-4; experiment: Growth inhibition of human OVCAR4 cells assessed tumor cell growth at 10^-5 M; in short: as §1
[40] = system: OVCAR-5; experiment: Growth inhibition of human OVCAR5 cells assessed tumor cell growth at 10^-5 M; in short: as §1
[41] = system: OVCAR-8; experiment: Growth inhibition of human OVCAR8 cells assessed tumor cell growth at 10^-5 M; in short: as §1
[42] = system: NCI/ADR-RES; experiment: Growth inhibition of human NCI/ADR-RES cells assessed tumor cell growth at 10^-5 M; in short: as §1
[43] = system: SK-OV-3; experiment: Growth inhibition of human SKOV3 cells assessed tumor cell growth at 10^-5 M; in short: as §1
[44] = system: 786-0; experiment: Growth inhibition of human 786-0 cells assessed tumor cell growth at 10^-5 M; in short: as §1
[45] = system: A498; experiment: Growth inhibition of human A498 cells assessed tumor cell growth at 10^-5 M; in short: as §1
[46] = system: ACHN; experiment: Growth inhibition of human ACHN cells assessed tumor cell growth at 10^-5 M; in short: as §1
[47] = system: CAKI-1; experiment: Growth inhibition of human Caki1 cells assessed tumor cell growth at 10^-5 M; in short: as §1
[48] = system: RXF 393; experiment: Growth inhibition of human RXF393 cells assessed tumor cell growth at 10^-5 M; in short: as §1
[49] = system: SN12C; experiment: Growth inhibition of human SN12C cells assessed tumor cell growth at 10^-5 M; in short: as §1
[50] = system: UO-31; experiment: Growth inhibition of human UO31 cells assessed tumor cell growth at 10^-5 M; in short: as §2
[51] = system: PC-3; experiment: Growth inhibition of human PC3 cells assessed tumor cell growth at 10^-5 M; in short: as §1
[52] = system: DU-145; experiment: Growth inhibition of human DU145 cells assessed tumor cell growth at 10^-5 M; in short: as §1
[53] = system: MCF7; experiment: Growth inhibition of human MCF7 cells assessed tumor cell growth at 10^-5 M; in short: as §1
[54] = system: MDA-MB-231; experiment: Growth inhibition of human MDA-MB-231 cells assessed tumor cell growth at 10^-5 M; in short: as §1
[55] = Growth inhibition of human Hs 578T cells assessed tumor cell growth at 10^-5 M; in short: as §1
[56] = system: BT-549; experiment: Growth inhibition of human BT549 cells assessed tumor cell growth at 10^-5 M; in short: as §1
[57] = system: T47D; experiment: Growth inhibition of human T47D cells assessed tumor cell growth at 10^-5 M; in short: as §2
[58] = system: MDA-MB-468; experiment: Growth inhibition of human MDA-MB-468 cells assessed tumor cell growth at 10^-5 M; in short: as §1

**Q.** What does the source list for CC1=NN(c2cccc(Cl)c2)C(=O)/C1=C\c1coc2ccccc2c1=O?
**A.** Activity [1]: 97.52%; Activity [2]: 106.16%; Activity [3]: 109.12%; Activity [4]: 102.14%; Activity [5]: 72.35%; Activity [6]: 96.27%; Activity [7]: 102.67%; Activity [8]: 110.36%; Activity [9]: 110.49%; Activity [10]: 91.19%; Activity [11]: 93.17%; Activity [12]: 88.35%; Activity [13]: 121.02%; Activity [14]: 112.85%; Activity [15]: 138.42%; Activity [16]: 94.86%; Activity [17]: 106.06%; Activity [18]: 92.73%; Activity [19]: 114.92%; Activity [20]: 113.31%; Activity [21]: 98.74%; Activity [22]: 101.34%; Activity [23]: 127.24%; Activity [24]: 95.06%; Activity [25]: 102.59%; Activity [26]: 94.9%; Activity [27]: 97.41%; Activity [28]: 92.97%; Activity [29]: 107.7%; Activity [30]: 63.48%; Activity [31]: 110.64%; Activity [32]: 96.49%; Activity [33]: 109.94%; Activity [34]: 109.62%; Activity [35]: 98.36%; Activity [36]: 92.44%; Activity [37]: 105.92%; Activity [38]: 123.01%; Activity [39]: 99.9%; Activity [40]: 93.56%; Activity [41]: 99.11%; Activity [42]: 87.3%; Activity [43]: 103.95%; Activity [44]: 77.33%; Activity [45]: 114.05%; Activity [46]: 96.23%; Activity [47]: 96.64%; Activity [48]: 96.69%; Activity [49]: 100.25%; Activity [50]: 82.13%; Activity [51]: 108.19%; Activity [52]: 115.23%; Activity [53]: 86.4%; Activity [54]: 98.59%; Activity [55]: 96.45%; Activity [56]: 98.21%; Activity [57]: 92.99%; Activity [58]: 106.03%
